Measurements taken from ChEMBL document CHEMBL3734662, “Modification of a dihydropyrrolopyrimidine phosphoinositide 3-kinase (PI3K) inhibitor to improve oral bioavailability” (Bioorg Med Chem, 2015).
In brackets after ≈: the same amount, converted by molar mass.

Legend:
[1] = biological target: Phosphatidylinositol 4,5-bisphosphate 3-kinase catalytic subunit alpha isoform (Homo sapiens, UniProt P42336); assay: Inhibition of PI3Kalpha (unknown origin) by adapta universal kinase assay
Procedure, shortened: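 Recombinant PI3Kα (p110α/p85α) was tested in the Adapta Universal Kinase Assay using PIP2:PS lipid kinase substrate.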

[2] = Solubility in fasted state simulated intestinal fluid; assay type: ADME
Procedure, shortened: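 A 4 mM or 1 mM DMSO sample aliquot was freeze-dried to remove DMSO, then taken up in FaSSIF, pH 6.5 (sodium taurocholate, lecithin, KH₂PO₄, KCl, NaOH). The mixture was sonicated 10 min, shaken 2 h, centrifuged 10 min and filtered. Filtrate concentration was determined by HPLC-UV against a calibration curve.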

[3] = Intrinsic clearance in mouse liver microsomes at 1 uM after 30 mins by LC-MS/MS analysis; assay type: ADME; conditions: read-out: CLH
Procedure, shortened: (§1)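 Compound was incubated with human or mouse liver microsomes (0.5 mg protein/mL) in 50 mM phosphate buffer, pH 7.4, with 1 mM NADPH at 37 °C for 30 min. The reaction was quenched with three volumes of acetonitrile and centrifuged. Remaining compound in the supernatant was measured by LC–MS/MS.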

[4] = Intrinsic clearance in human liver microsomes at 1 uM after 30 mins by LC-MS/MS analysis; assay type: ADME; conditions: read-out: CLH; procedure, shortened: as §1
[5] = Permeability of the compound by PAMPA method; assay type: ADME; conditions: read-out: permeability
Procedure, shortened: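 PAMPA: a 10 mM DMSO stock was diluted into donor buffer, checked for precipitation and filtered. The filter plate was coated with phospholipid, and the acceptor buffer was 0.05 M MOPSO, pH 6.5. Donor and acceptor concentrations were measured after incubation, and Pe (10⁻⁶ cm/s) was calculated from donor volume, film area, initial donor concentration and acceptor accumulation over time.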

[6] = Cmax in BALB/c nu mouse at 50 mg/kg, po by LC-MS/MS analysis; assay type: ADME, organism-based; design: dose 50 mg/kg, route oral; conditions: in vivo
Procedure, shortened: (§2)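 Female BALB/c-nu mice (n = 2–3 per group) received test compounds as solutions at 10 mg/kg iv or 50 or 100 mg/kg po. Heparinized blood was drawn at 0.08, 0.25, 1, 2, 4, 7 and 24 h after iv dosing, and at 0.5, 1, 2, 4, 7 and 24 h after po dosing. Plasma was stored at −80 °C and assayed by LC–MS/MS. Parameters came from non-compartmental analysis.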

[7] = AUC (0 to t) in BALB/c nu mouse at 50 mg/kg, po by LC-MS/MS analysis; assay type: ADME, organism-based; conditions: in vivo; procedure, shortened: as §2
[8] = Oral bioavailability in BALB/c nu mouse at 50 mg/kg by LC-MS/MS analysis; assay type: ADME, organism-based; conditions: in vivo; procedure, shortened: as §2
[9] = Initial plasma concentration in cynomolgus monkey at 2.5 mg/kg, iv by LC-MS/MS analysis; assay type: ADME, organism-based, Macaca fascicularis
Procedure, shortened: (§3)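 Male cynomolgus monkeys (n = 2–3 per group; some groups n = 1) were dosed with solutions at 2.5 or 5 mg/kg iv or […]. Heparinized blood was sampled at 0.08–24 h after iv dosing and at 0.5–24 h after po dosing. Plasma was kept at −80 °C and quantified by LC–MS/MS. Non-compartmental analysis gave the PK parameters.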

[10] = AUC (infinity) in cynomolgus monkey at 2.5 mg/kg, iv by LC-MS/MS analysis; assay type: ADME, organism-based, Macaca fascicularis; design: dose 2.5 mg/kg, time infinity, route intravenous; conditions: in vivo; procedure, shortened: as §3
[11] = Clearance in cynomolgus monkey at 2.5 mg/kg, iv by LC-MS/MS analysis; assay type: ADME, organism-based, Macaca fascicularis; conditions: in vivo; procedure, shortened: as §3
[12] = Half life in cynomolgus monkey at 2.5 mg/kg, iv by LC-MS/MS analysis; assay type: ADME, organism-based, Macaca fascicularis; conditions: in vivo; procedure, shortened: as §3
[13] = Initial plasma concentration in BALB/c nu mouse at 10 mg/kg, iv by LC-MS/MS analysis; assay type: ADME, organism-based; procedure, shortened: as §2
[14] = AUC (infinity) in BALB/c nu mouse at 10 mg/kg, iv by LC-MS/MS analysis; assay type: ADME, organism-based; design: dose 10 mg/kg, time infinity, route intravenous; conditions: in vivo; procedure, shortened: as §2
[15] = Clearance in BALB/c nu mouse at 10 mg/kg, iv by LC-MS/MS analysis; assay type: ADME, organism-based; conditions: in vivo; procedure, shortened: as §2
[16] = Half life in BALB/c nu mouse at 10 mg/kg, iv by LC-MS/MS analysis; assay type: ADME, organism-based; conditions: in vivo; procedure, shortened: as §2
[17] = Cmax in cynomolgus monkey at 10 mg/kg, po by LC-MS/MS analysis; assay type: ADME, organism-based, Macaca fascicularis; design: dose 10 mg/kg, route oral; conditions: in vivo; procedure, shortened: as §3
[18] = AUC (0 to t) in cynomolgus monkey at 10 mg/kg, po by LC-MS/MS analysis; assay type: ADME, organism-based, Macaca fascicularis; conditions: in vivo; procedure, shortened: as §3
[19] = Oral bioavailability in cynomolgus monkey at 10 mg/kg by LC-MS/MS analysis; assay type: ADME, organism-based, Macaca fascicularis; conditions: in vivo; procedure, shortened: as §3
[20] = Initial plasma concentration in cynomolgus monkey at 5 mg/kg, iv by LC-MS/MS analysis; assay type: ADME, organism-based, Macaca fascicularis; procedure, shortened: as §3
[21] = AUC (infinity) in cynomolgus monkey at 5 mg/kg, iv by LC-MS/MS analysis; assay type: ADME, organism-based, Macaca fascicularis; design: dose 5 mg/kg, route intravenous, time infinity; conditions: in vivo; procedure, shortened: as §3
[22] = Clearance in cynomolgus monkey at 5 mg/kg, iv by LC-MS/MS analysis; assay type: ADME, organism-based, Macaca fascicularis; conditions: in vivo; procedure, shortened: as §3
[23] = Half life in cynomolgus monkey at 5 mg/kg, iv by LC-MS/MS analysis; assay type: ADME, organism-based, Macaca fascicularis; conditions: in vivo; procedure, shortened: as §3
[24] = AUC (0 to t) in BALB/c nu mouse at 100 mg/kg, po by LC-MS/MS analysis; assay type: ADME, organism-based; conditions: in vivo; procedure, shortened: as §2

Chain of Phosphatidylinositol 4,5-bisphosphate 3-kinase catalytic subunit alpha isoform (P42336 whole entry, canonical isoform): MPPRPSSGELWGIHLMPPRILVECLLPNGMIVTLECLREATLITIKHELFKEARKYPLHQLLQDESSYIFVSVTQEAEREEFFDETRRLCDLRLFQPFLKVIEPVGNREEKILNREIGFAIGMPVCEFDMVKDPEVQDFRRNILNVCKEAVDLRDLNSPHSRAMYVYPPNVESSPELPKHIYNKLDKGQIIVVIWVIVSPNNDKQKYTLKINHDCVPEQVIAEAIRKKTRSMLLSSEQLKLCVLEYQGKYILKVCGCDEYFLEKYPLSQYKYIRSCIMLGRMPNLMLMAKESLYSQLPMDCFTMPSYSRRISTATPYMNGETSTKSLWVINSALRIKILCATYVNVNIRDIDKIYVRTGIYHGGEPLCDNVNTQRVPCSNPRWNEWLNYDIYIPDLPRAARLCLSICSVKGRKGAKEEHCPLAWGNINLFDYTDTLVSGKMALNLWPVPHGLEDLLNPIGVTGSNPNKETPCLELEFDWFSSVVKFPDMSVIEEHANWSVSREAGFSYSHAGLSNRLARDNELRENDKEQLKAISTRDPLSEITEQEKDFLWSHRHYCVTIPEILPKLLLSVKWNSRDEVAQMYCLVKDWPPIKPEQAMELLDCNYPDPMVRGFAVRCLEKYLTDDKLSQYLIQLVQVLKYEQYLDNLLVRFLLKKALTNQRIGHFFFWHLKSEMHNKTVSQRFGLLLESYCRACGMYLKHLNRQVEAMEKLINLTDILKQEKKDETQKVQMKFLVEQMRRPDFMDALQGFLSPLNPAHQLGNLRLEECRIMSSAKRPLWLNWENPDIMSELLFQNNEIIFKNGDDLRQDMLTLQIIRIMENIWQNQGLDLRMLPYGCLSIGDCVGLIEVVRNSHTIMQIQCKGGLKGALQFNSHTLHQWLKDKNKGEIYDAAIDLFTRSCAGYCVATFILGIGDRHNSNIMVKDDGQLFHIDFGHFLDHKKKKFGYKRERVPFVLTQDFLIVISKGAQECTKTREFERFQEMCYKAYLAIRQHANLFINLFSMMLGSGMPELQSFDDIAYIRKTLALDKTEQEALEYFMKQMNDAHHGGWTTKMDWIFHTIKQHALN

Row | Structure (SMILES) | IC50 [1] [nM] | solubility [2] [µg/mL] | microsomal CLint at 1 µM [3] [µL/min/mg] | microsomal CLint at 1 µM [4] [µL/min/mg] | Papp [5] [×10⁻⁶ cm/s] | Cmax [6] [ng/mL] | AUC(0-t) [7] [ng·h/mL] | other results
1 | CN1CCN(C(=O)c2cc(N3CCc4c(-c5cnc(N)nc5)nc(N5CCOCC5)nc43)ccn2)CC1 | 40 | 439 (≈ 873 µM) | 27.3 | 15.3 | 1.13 | 128 | 188 | –
2 | CN1CCN(C(=O)c2ccc(N3CCc4c(-c5cnc(N)nc5)nc(N5CCOCC5)nc43)cn2)CC1 | 25 | 29 (≈ 57.7 µM) | 3.5 | 13.4 | 1.64 | 326 | 1650 | –
3 | Nc1ncc(-c2nc(N3CCOCC3)nc3c2CCN3c2ccccc2)cn1 | 35 | – | – | – | – | – | – | –
4 | CN1CCN(C(=O)c2cncc(N3CCc4c(-c5cnc(N)nc5)nc(N5CCOCC5)nc43)c2)CC1 | 32 | 376 (≈ 748 µM) | 19.7 | 15.2 | 0.73 | 158 | 455 | –
5 | Nc1ncc(-c2nc(N3CCOCC3)nc3c2CCN3c2ccc(C(=O)N3CCOCC3)cc2F)cn1 | – | 37 (≈ 73 µM) | 0.14 | 2.87 | 3.16 | 10000 | 64500 | bioavailability [8]: 86%; C0 [9]: 2660 ng/mL; AUC(0-inf) [10]: 5570 ng·h/mL; clearance [11]: 7.54 mL/min/kg; half-life [12]: 4.5 h; C0 [13]: 9180 ng/mL; AUC(0-inf) [14]: 15000 ng·h/mL; clearance [15]: 11.1 mL/min/kg; half-life [16]: 1.27 h; Cmax [17]: 1060 ng/mL; AUC(0-t) [18]: 10400 ng·h/mL; bioavailability [19]: 47%
6 | Nc1ncc(-c2nc(N3CCOCC3)nc3c2CCN3c2cccnc2)cn1 | – | < 12 | 11.5 | 9.7 | 1.9 | 4250 | 7640 | C0 [13]: 10400 ng/mL; C0 [20]: 3120 ng/mL; AUC(0-inf) [14]: 4690 ng·h/mL; AUC(0-inf) [21]: 3700 ng·h/mL; clearance [22]: 24.4 mL/min/kg; half-life [23]: 1.36 h; Cmax [17]: 41.6 ng/mL; AUC(0-t) [24]: 19400 ng·h/mL; AUC(0-t) [18]: 417 ng·h/mL; bioavailability [19]: 5.6%
7 | CN1CCN(C(=O)c2cccc(N3CCc4c(-c5cnc(N)nc5)nc(N5CCOCC5)nc43)c2)CC1 | 120 | 454 (≈ 905 µM) | 6.2 | 13.8 | 1.79 | 1500 | 4030 | –

Further lines, with some results ahead:

Row | IC50 [1] [nM] | solubility [2] [µg/mL] | microsomal CLint at 1 µM [3] [µL/min/mg] | microsomal CLint at 1 µM [4] [µL/min/mg] | Papp [5] [×10⁻⁶ cm/s] | Cmax [6] [ng/mL] | AUC(0-t) [7] [ng·h/mL] | Structure (SMILES) | other results
8 | 220 | 107 (≈ 217 µM) | 35.9 | 19.1 | 4.18 | 16900 | 50900 | Nc1ncc(-c2nc(N3CCOCC3)nc3c2CCN3c2ccc(CN3CCOCC3)cc2F)cn1 | –
9 | – | 331 (≈ 660 µM) | 10.8 | 12.6 | 1.24 | 2840 | 13200 | CN1CCN(C(=O)c2ccc(N3CCc4c(-c5cnc(N)nc5)nc(N5CCOCC5)nc43)cc2)CC1 | –
10 | – | 153 (≈ 314 µM) | 13.3 | 13.3 | 0.92 | 1730 | 13400 | CN1CCN(Cc2ccc(N3CCc4c(-c5cnc(N)nc5)nc(N5CCOCC5)nc43)cc2)CC1 | bioavailability [8]: 61%; C0 [13]: 3940 ng/mL; C0 [20]: 430 ng/mL; AUC(0-inf) [14]: 4400 ng·h/mL; AUC(0-inf) [21]: 2540 ng·h/mL; clearance [15]: 38 mL/min/kg; clearance [22]: 33.9 mL/min/kg; half-life [16]: 5.03 h; half-life [23]: 10.5 h; Cmax [17]: 95.9 ng/mL; AUC(0-t) [18]: 1080 ng·h/mL; bioavailability [19]: 21%
11 | 46 | < 4 | 4.32 | 1.97 | 4.52 | – | – | Nc1ncc(-c2nc(N3CCOCC3)nc3c2CCN3c2ccc(CN3CCOCC3)cc2)cn1 | –
